Tests used:
[1] = biological target: Estrogen receptor (Bos taurus) (UniProt Q9XSB5+P49884); assay: Displacement of 17-beta-[3H]-estradiol from estrogen receptor relative to 17-beta-estradiol; assay type: protein assay
Method in brief: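 Competitive binding with calf uterine cytosol as receptor source and 17β-[3H]estradiol (0.723 pmol per tube) as tracer. Compounds were dissolved in ethanol, diluted in TRIS buffer to six to eight concentrations and incubated overnight at 4 °C. Free ligand was removed with dextran-charcoal (90 min, 4 °C), then supernatant was scintillation counted. Nonspecific binding was set with 2 nmol estradiol. RBA = ratio of 50%-inhibiting concentrations (estradiol/sample) × 100%.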

[2] = biological target: T1, Estrogen receptor (Homo sapiens) (UniProt P03372); assay: Transcriptional activation in MCF-7-2a cells expressing estrogen receptor alpha at 10e-6 M; assay type: functional, cell-based
T1 sequence (whole entry): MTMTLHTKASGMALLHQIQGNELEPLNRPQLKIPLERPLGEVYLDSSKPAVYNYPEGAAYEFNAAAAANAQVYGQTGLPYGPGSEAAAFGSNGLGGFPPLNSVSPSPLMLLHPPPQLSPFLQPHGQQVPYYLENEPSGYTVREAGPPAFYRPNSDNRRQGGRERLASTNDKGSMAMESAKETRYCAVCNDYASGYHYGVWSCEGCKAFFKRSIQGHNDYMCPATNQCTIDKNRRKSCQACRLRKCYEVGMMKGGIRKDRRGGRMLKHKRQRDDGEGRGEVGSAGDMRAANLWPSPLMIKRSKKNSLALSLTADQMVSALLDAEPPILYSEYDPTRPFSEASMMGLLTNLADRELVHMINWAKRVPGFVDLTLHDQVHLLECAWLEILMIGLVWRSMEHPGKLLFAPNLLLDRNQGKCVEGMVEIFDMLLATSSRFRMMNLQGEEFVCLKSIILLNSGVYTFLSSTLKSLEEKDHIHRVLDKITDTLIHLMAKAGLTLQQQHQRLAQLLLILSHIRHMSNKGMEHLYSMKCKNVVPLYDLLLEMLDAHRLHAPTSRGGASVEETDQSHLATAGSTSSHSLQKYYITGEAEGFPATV
Method in brief: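 MCF-7-2a cells were precultured one week in DMEM with L-glutamine, antibiotics and dextran/charcoal-treated BCS (50 mL/L), then seeded in six-well plates. After 24 h compounds were added (10^-5 to 10^-10 M final) and cells incubated 50 h, then lysed 20 min at room temperature. Luciferase luminescence (RLU) was read for 10 s and normalized to Bradford protein.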

SMILES	RBA [1]	Activation [2]
Oc1ccc(-c2[nH]cnc2-c2c(Cl)cc(O)cc2Cl)c(Cl)c1	0.1%	27%
COc1ccc([C@@H](N)[C@@H](N)c2c(Cl)cc(OC)cc2Cl)c(Cl)c1	0%	0%
COc1ccc([C@H]2NCCN[C@H]2c2c(Cl)cc(OC)cc2Cl)c(Cl)c1	0%	3%
COc1ccc([C@H]2N=CN[C@H]2c2c(Cl)cc(OC)cc2Cl)c(Cl)c1	0%	6%
Oc1ccc([C@H]2NCCN[C@H]2c2c(Cl)cc(O)cc2Cl)c(Cl)c1	< 0.02%	20%
COc1ccc(-c2[nH]cnc2-c2c(Cl)cc(OC)cc2Cl)c(Cl)c1	0%	6%
N[C@H](c1ccc(O)cc1Cl)[C@@H](N)c1c(Cl)cc(O)cc1Cl	1.5%	98%

From ChEMBL document CHEMBL1134500, “Investigations of new lead structures for the design of selective estrogen receptor modulators” (J Med Chem, 2001)
